Measured values: PMC6525002 (Cancer Management and Research, 2019)
Values joined by “and” are separate entries in the source; they are usually repeats but may differ in a detail not shown here. Identical values can stand only once. “Also recorded” adds a separate entry of the source.

Columns and labels:
[1] = Phase Ib pharmacokinetics, single dose; assay type: in vivo, human
Summary of the method: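 Blood collected on Day 1 at 0.05 h before the first oral dose and 0.5, 1, 1.5, 2, 4, 6, 8, 10, 12 and 24 h after. Test compound quantified by LC-MS using multiple reaction monitoring, LLOQ 1 ng/mL. Cmax, AUC, CL, t1/2 and related parameters were derived from individual concentration-time profiles and summarised descriptively.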

patients = test: Ongoing study exploring higher simotinib doses; assay type: in vivo, human; conditions: 800 mg, 3 patients
[2] = 12 healthy volunteers, cited from earlier work
EGFR phosphorylation = conditions: in vivo, preclinical; cited from earlier work
[3] = test system: advanced NSCLC with EGFR gene mutations; test: Phase Ib clinical antitumor activity; assay type: in vivo, human
EGFR = conditions: read-out: half maximal inhibitory concentration on EGFR; in vitro; cited from earlier work
[4] = test system: patients with advanced NSCLC and EGFR gene mutations; test: Phase Ib safety and toxicity; assay type: in vivo, human
Summary of the method: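 3+3 dose escalation (modified Fibonacci) of oral test compound, 100–650 mg flat doses twice daily for 28 days. Safety population was all patients dosed at least once. AEs were graded by NCI CTCAE v4.0. Haematology, liver and renal labs were taken predose on Days 1, 8, 15, 22 and 29, plus ECG, echocardiography and chest X-ray. MTD was defined by >1 DLT per dose level.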

[5] = single dose 100 mg, N=2, mean ± SD
[6] = single dose 200 mg, N=3, mean ± SD
[7] = single dose 300 mg, N=3, mean ± SD
[8] = single dose 400 mg, N=15, mean ± SD
[9] = single dose 500 mg, N=12, mean ± SD
[10] = single dose 650 mg, N=6, mean ± SD

Substance: simotinib
- bioavailability ([1]; orally administered): good bioavailability
- Tmax ([1]; single dose 100 mg, N=2): 1.8 (1.5–2.0) h
- AUC0-last [1, 5]: 405.6 ± 94.8 ng·h/mL
- AUC0-∞ [1, 5]: 466.2 ± 129.9 ng·h/mL
- CL [1, 5]: 223.1 ± 62.2 L/h
- Cmax [1, 5]: 56.5 ± 18.2 ng/mL
- T1/2 [1, 5]: 5.3 ± 0.3 h
- Vd [1, 5]: 1,704.0±385.8 L
- Tmax ([1]; single dose 200 mg, N=3): 2.0 (2.0–2.0) h
- AUC0-last [1, 6]: 2,339.6±479.9 ng•hr/mL
- AUC0-∞ [1, 6]: 2,955.0±564.0 ng•hr/mL
- CL [1, 6]: 68.9 ± 13.2 L/h
- Cmax [1, 6]: 333.0 ± 35.4 ng/mL
- T1/2 [1, 6]: 12.2 ± 3.5 h
- Vd [1, 6]: 1,250.1±579.7 L
- Tmax ([1]; single dose 300 mg, N=3): 1.5 (1.5–2.0) h
- AUC0-last [1, 7]: 2,814.0±764.5 ng•hr/mL
- AUC0-∞ [1, 7]: 3,243.8±776.1 ng•hr/mL
- CL [1, 7]: 95.2 ± 22.8 L/h
- Cmax [1, 7]: 552.5 ± 388.2 ng/mL
- T1/2 [1, 7]: 9.2 ± 1.0 h
- Vd [1, 7]: 1,286.1±438.6 L
- Tmax ([1]; single dose 400 mg, N=15): 2.0 (1.0–8.0) h
- AUC0-last [1, 8]: 3,581.9±1,868.5 ng•hr/mL
- AUC0-∞ [1, 8]: 4,962.1±3,141.7 ng•hr/mL
- CL [1, 8]: 127.4 ± 117.6 L/h
- Cmax [1, 8]: 566.4 ± 372.0 ng/mL
- T1/2 [1, 8]: 13.3 ± 6.3 h
- Vd [1, 8]: 2,097.2±1,506.8 L
- Tmax ([1]; single dose 500 mg, N=12): 1.8 (0.5–4.0) h
- AUC0-last [1, 9]: 3,791.0±2,741.1 ng•hr/mL
- AUC0-∞ [1, 9]: 6,483.8±5,008.4 ng•hr/mL
- CL [1, 9]: 200.5 ± 300.1 L/h
- Cmax [1, 9]: 514.5 ± 316.4 ng/mL
- T1/2 [1, 9]: 28.0 ± 33.8 h
- Vd [1, 9]: 7,166.6±12,246.1 L
- Tmax ([1]; single dose 650 mg, N=6): 2.0 (1.0–6.0) h
- AUC0-last [1, 10]: 4,652.1±3,442.1 ng•hr/mL
- AUC0-∞ [1, 10]: 7,648.4±3,028.7 ng•hr/mL
- CL [1, 10]: 97.7 ± 39.2 L/h
- Cmax [1, 10]: 828.5 ± 849.0 ng/mL
- T1/2 [1, 10]: 29.7 ± 32.2 h
- Vd [1, 10]: 3,873.8±3,378.1 L
- time to Cmax, range over doses ([1]; single dose, all doses): 1.5 to 2.0 h
- bradycardia (patients): 1 patient
- decreased blood pressure of <90/60 mmHg (patients): occurred in all patients
- dose reduction due to cardiovascular events (patients): 1 patient
- average clearance (CL) T1/2 ([2]; dose range 25–500 mg): 8 to 12 h
- tolerability ([2]; phase Ia): well tolerated
- antitumor activity in nude xenograft model (EGFR phosphorylation): inhibiting EGFR phosphorylation
- deaths during the whole study ([3]; 100 mg group): 2 deaths
- deaths during the whole study ([3]; 200 mg group): 3 deaths
- deaths during the whole study ([3]; 300 mg group): 1 deaths
- deaths during the whole study ([3]; 400 mg group): 1 deaths
- partial response in patients with brain metastases ([3]; 500 mg, 12 patients): 16.7% and 16%
- partial response in patients with brain metastases ([3]; 650 mg, 6 patients): 50%
- stable disease as best response ([3]; 41 patients, RECIST 1.1): 46.3%
- deaths during the whole study (treatment phase and follow-up period) ([3]; all doses): 7 deaths
- survival rate at 1-year ([3]; all doses): 88.2%
- median PFS ([3]; all doses, Kaplan–Meier, 95%CI 4.7, 12.1): 9.9 months
- median OS ([3]; all doses, Kaplan–Meier, 95%CI 12.3, 22.5): 14.6 months
- patients with brain metastases who achieved partial response on these metastases ([3]; of the 18 patients with brain metastases): 5 patients
- IC50 (EGFR): 19.9 nM
- Aminotransferase elevation ([4]; 100 mg twice daily, N=2): 0 n (%)
- Bilirubin elevation ([4]; 100 mg twice daily, N=2): 0 n (%)
- Diarrhea ([4]; 100 mg twice daily, N=2): 0 n (%)
- Erythrocyte reduction ([4]; 100 mg twice daily, N=2): 0 n (%)
- Fatigue ([4]; 100 mg twice daily, N=2): 2 (100) n (%)
- Neutropenia ([4]; 100 mg twice daily, N=2): 0 n (%)
- Pruritus ([4]; 100 mg twice daily, N=2): 2 (100) n (%)
- Rash ([4]; 100 mg twice daily, N=2): 1 (50.0) n (%)
- Aminotransferase elevation ([4]; 200 mg twice daily, N=3): 0 n (%)
- Bilirubin elevation ([4]; 200 mg twice daily, N=3): 2 (66.7) n (%)
- Diarrhea ([4]; 200 mg twice daily, N=3): 3 (100) n (%)
- Erythrocyte reduction ([4]; 200 mg twice daily, N=3): 1 (33.3) n (%)
- Fatigue ([4]; 200 mg twice daily, N=3): 1 (33.3) n (%)
- Neutropenia ([4]; 200 mg twice daily, N=3): 3 (100) n (%)
- Pruritus ([4]; 200 mg twice daily, N=3): 2 (66.7) n (%)
- Rash ([4]; 200 mg twice daily, N=3): 2 (66.7) n (%)
- Aminotransferase elevation ([4]; 300 mg twice daily, N=3): 1 (33.3) n (%)
- Bilirubin elevation ([4]; 300 mg twice daily, N=3): 2 (66.7) n (%)
- Diarrhea ([4]; 300 mg twice daily, N=3): 3 (100) n (%)
- Erythrocyte reduction ([4]; 300 mg twice daily, N=3): 0 n (%)
- Fatigue ([4]; 300 mg twice daily, N=3): 2 (66.7) n (%)
- Neutropenia ([4]; 300 mg twice daily, N=3): 1 (33.3) n (%)
- Pruritus ([4]; 300 mg twice daily, N=3): 1 (33.3) n (%)
- Rash ([4]; 300 mg twice daily, N=3): 0 n (%)
- death during the treatment phase ([4]; 400 mg dose): 1 patient
- patients with at least 1 study drug-related AE ([4]; 400 mg dose group): 86.7%
- Aminotransferase elevation ([4]; 400 mg twice daily, N=15): 2 (13.3) n (%)
- Bilirubin elevation ([4]; 400 mg twice daily, N=15): 1 (6.7) n (%)
- Diarrhea ([4]; 400 mg twice daily, N=15): 7 (46.7) n (%)
- Erythrocyte reduction ([4]; 400 mg twice daily, N=15): 4 (26.7) n (%)
- Fatigue ([4]; 400 mg twice daily, N=15): 2 (13.3) n (%)
- Neutropenia ([4]; 400 mg twice daily, N=15): 3 (20.0) n (%)
- Pruritus ([4]; 400 mg twice daily, N=15): 4 (26.7) n (%)
- Rash ([4]; 400 mg twice daily, N=15): 2 (13.3) n (%)
- patients with at least 1 study drug-related AE ([4]; 500 mg dose group): 91.7%
- AEs of grade ≥3 ([4]; 500 mg group): 3 patients
- Aminotransferase elevation ([4]; 500 mg twice daily, N=12): 2 (16.7) n (%)
- Bilirubin elevation ([4]; 500 mg twice daily, N=12): 2 (16.7) n (%)
- Diarrhea ([4]; 500 mg twice daily, N=12): 7 (58.3) n (%)
- Erythrocyte reduction ([4]; 500 mg twice daily, N=12): 2 (16.7) n (%)
- Fatigue ([4]; 500 mg twice daily, N=12): 3 (25.0) n (%)
- Neutropenia ([4]; 500 mg twice daily, N=12): 2 (16.7) n (%)
- Pruritus ([4]; 500 mg twice daily, N=12): 1 (8.3) n (%)
- Rash ([4]; 500 mg twice daily, N=12): 9 (75.0) n (%)
- Aminotransferase elevation ([4]; 650 mg twice daily, N=6): 3 (50.0) n (%)
- Bilirubin elevation ([4]; 650 mg twice daily, N=6): 0 n (%)
- Diarrhea ([4]; 650 mg twice daily, N=6): 3 (50.0) n (%)
- Erythrocyte reduction ([4]; 650 mg twice daily, N=6): 2 (33.3) n (%)
- Fatigue ([4]; 650 mg twice daily, N=6): 0 n (%)
- Neutropenia ([4]; 650 mg twice daily, N=6): 2 (33.3) n (%)
- Pruritus ([4]; 650 mg twice daily, N=6): 0 n (%)
- Rash ([4]; 650 mg twice daily, N=6): 3 (50) n (%)
- patients with at least 1 study drug-related AE ([4]; 100, 200, 300, and 650 mg dose groups): all patients
- tolerability ([4]; 100 to 650 mg twice daily): well tolerated
- dose-limiting toxicity (DLT) ([4]; 100 to 650 mg twice daily, 28 days): no dose-limiting toxicities; also recorded: No DLT was observed
- Aminotransferase elevation ([4]; Total N=41): 8 (19.5) n (%)
- Bilirubin elevation ([4]; Total N=41): 7 (17.1) n (%)
- Diarrhea ([4]; Total N=41): 23 (56.1) n (%)
- Erythrocyte reduction ([4]; Total N=41): 9 (22.0) n (%)
- Fatigue ([4]; Total N=41): 10 (24.4) n (%)
- Neutropenia ([4]; Total N=41): 11 (26.8) n (%)
- Pruritus ([4]; Total N=41): 10 (24.4) n (%)
- Rash ([4]; Total N=41): 17 (41.5) n (%)
- AEs of grade ≥3, patients ([4]; all doses, 7 of 41 patients): 17.1%
- patients with at least one study drug-related AE ([4]; all doses, 38 of 41 patients): 92.7%
- patients with at least one AE ([4]; all doses, 39 of 41 patients): 95.1%
- anemia, frequency ([4]; all doses, 41 patients): 22.0%
- diarrhea, frequency ([4]; all doses, 41 patients): 56.1%
- fatigue, frequency ([4]; all doses, 41 patients): 24.4%
- increased level of aminotransferase, frequency ([4]; all doses, 41 patients): 19.5%
- increased level of bilirubin, frequency ([4]; all doses, 41 patients): 17.1%
- neutropenia, frequency ([4]; all doses, 41 patients): 26.8%
- pruritus, frequency ([4]; all doses, 41 patients): 24.4%
- rash, frequency ([4]; all doses, 41 patients): 41.5%
- maximum tolerated dose (MTD) ([4]; doses of up to 650 mg twice daily): not found; also recorded: not reached
- patients who discontinued the study ([4]; one patient, 500 mg): 2.4%
